ChEMBL document CHEMBL5724801, “EUbOPEN Chemogenomics Library - Multiplex” (2024)
Values joined by “and” are separate entries in the source; they are usually repeats but may differ in a detail not shown here. Identical values can stand only once.

Tested on: HEK-293T
Test: Multiplex assay against HEK293T
Format: toxicity, cell-based
Settings: human
How it was run: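 Imaging took place on a CQ1 microscope at 37°C and 5% CO2 once compound had been added to live cells stained at seeding with Hoechst33342, BioTracker Green Microtubule Cytoskeleton Dye, MitoTracker Red and Annexin V Alexa Fluor 680. CellPathfinder machine-learning gating classed cells as Hoechst high-intensity objects or normal cells, classed normal cells as having healthy, pyknosed or fragmented nuclei, and classed pyknosed cells as mitotic or apoptotic. Tubulin, mitochondrial-mass and membrane-permeability phenotypes are per cents of the healthy-nucleus cells.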

[1] = 12 h, 1 µM, compound concentration 1 uM
[2] = 12 h, 10 µM, compound concentration 10 uM
[3] = 24 h, 1 µM, compound concentration 1 uM
[4] = 24 h, 10 µM, compound concentration 10 uM
[5] = 48 h, 1 µM, compound concentration 1 uM
[6] = 48 h, 10 µM, compound concentration 10 uM

NCCc1cn(S(=O)(=O)c2c(Cl)nc3sccn23)c2ccccc12.O=C(O)C(=O)O
Population Apoptotic (%) [1]: 37% and 52% | Population Fragmented Nuclei (%) [1]: 5% and 8% | Population Healthy Nuclei (%) [1]: 83% and 78% | Population Hoechst High Intensity Objects (%) [1]: 7% and 8% | Population Membrane Permeable-Phenotype (%) [1]: 0% | Population Mitochondria Different-Phenotype (%) [1]: 53% and 66% | Population Mitotic Cells (%) [1]: 62% and 47% | Population Normal (%) [1]: 92% and 91% | Population Pyknosed Nuclei (%) [1]: 11% and 13% | Population Tubulin-Different-Phenotype (%) [1]: 40% and 34% | Total Cell Count [1]: 446 and 316 | Population Apoptotic (%) [2]: 63% and 64% | Population Fragmented Nuclei (%) [2]: 8% | Population Healthy Nuclei (%) [2]: 49% and 67% | Population Hoechst High Intensity Objects (%) [2]: 22% and 25% | Population Membrane Permeable-Phenotype (%) [2]: 0% | Population Mitochondria Different-Phenotype (%) [2]: 96% and 97% | Population Mitotic Cells (%) [2]: 36% and 35% | Population Normal (%) [2]: 77% and 74% | Population Pyknosed Nuclei (%) [2]: 42% and 23% | Population Tubulin-Different-Phenotype (%) [2]: 88% and 82% | Total Cell Count [2]: 292 and 209 | Population Apoptotic (%) [3]: 33% and 41% | Population Fragmented Nuclei (%) [3]: 9% and 12% | Population Healthy Nuclei (%) [3]: 79% and 78% | Population Hoechst High Intensity Objects (%) [3]: 6% and 4% | Population Membrane Permeable-Phenotype (%) [3]: 1% | Population Mitochondria Different-Phenotype (%) [3]: 28% and 46% | Population Mitotic Cells (%) [3]: 66% and 58% | Population Normal (%) [3]: 93% and 95% | Population Pyknosed Nuclei (%) [3]: 11% and 8% | Population Tubulin-Different-Phenotype (%) [3]: 26% and 19% | Total Cell Count [3]: 585 and 438 | Population Apoptotic (%) [4]: 74% and 75% | Population Fragmented Nuclei (%) [4]: 14% | Population Healthy Nuclei (%) [4]: 37% and 62% | Population Hoechst High Intensity Objects (%) [4]: 34% | Population Membrane Permeable-Phenotype (%) [4]: 2% | Population Mitochondria Different-Phenotype (%) [4]: 83% and 95% | Population Mitotic Cells (%) [4]: 25% and 24% | Population Normal (%) [4]: 65% | Population Pyknosed Nuclei (%) [4]: 48% and 22% | Population Tubulin-Different-Phenotype (%) [4]: 44% and 76% | Total Cell Count [4]: 310 and 195 | Population Apoptotic (%) [5]: 23% and 47% | Population Fragmented Nuclei (%) [5]: 16% and 12% | Population Healthy Nuclei (%) [5]: 77% and 82% | Population Hoechst High Intensity Objects (%) [5]: 3% and 5% | Population Membrane Permeable-Phenotype (%) [5]: 0% and 1% | Population Mitochondria Different-Phenotype (%) [5]: 22% and 23% | Population Mitotic Cells (%) [5]: 76% and 52% | Population Normal (%) [5]: 96% and 94% | Population Pyknosed Nuclei (%) [5]: 6% and 5% | Population Tubulin-Different-Phenotype (%) [5]: 19% and 14% | Total Cell Count [5]: 972 and 678 | Population Apoptotic (%) [6]: 53% and 78% | Population Fragmented Nuclei (%) [6]: 27% and 19% | Population Healthy Nuclei (%) [6]: 24% and 47% | Population Hoechst High Intensity Objects (%) [6]: 62% and 47% | Population Membrane Permeable-Phenotype (%) [6]: 11% and 1% | Population Mitochondria Different-Phenotype (%) [6]: 74% and 75% | Population Mitotic Cells (%) [6]: 46% and 21% | Population Normal (%) [6]: 37% and 52% | Population Pyknosed Nuclei (%) [6]: 47% and 33% | Population Tubulin-Different-Phenotype (%) [6]: 55% and 52% | Total Cell Count [6]: 294 and 212

O=C1CSC(=O)N1C(CCc1ccncc1)COc1ccc(-c2cccc([N+](=O)[O-])c2)cc1 (stereo not drawn)
Population Apoptotic (%) [1]: 18.32% and 7.02% | Population Fragmented Nuclei (%) [1]: 3.08% and 7.35% | Population Hoechst High Intensity Objects (%) [1]: 0.76% and 0% | Population Membrane Permeable-Phenotype (%) [1]: 2.48% and 0% | Population Mitochondria Different-Phenotype (%) [1]: 25.62% and 16.67% | Population Mitotic Cells (%) [1]: 81.68% and 92.98% | Population Normal (%) [1]: 99.24% and 100% | Population Pyknosed Nuclei (%) [1]: 50.38% and 83.82% | Total Cell Count [1]: 262 and 136 | Population Apoptotic (%) [2]: 45.8% and 41.28% | Population Fragmented Nuclei (%) [2]: 3.51% and 3.1% | Population Healthy Nuclei (%) [2]: 19.88% and 12.4% | Population Hoechst High Intensity Objects (%) [2]: 0.58% and 0% | Population Membrane Permeable-Phenotype (%) [2]: 0% | Population Mitochondria Different-Phenotype (%) [2]: 32.35% and 18.75% | Population Mitotic Cells (%) [2]: 54.2% and 58.72% | Population Normal (%) [2]: 99.42% and 100% | Population Pyknosed Nuclei (%) [2]: 76.61% and 84.5% | Population Tubulin-Different-Phenotype (%) [2]: 70.59% and 62.5% | Total Cell Count [2]: 172 and 129 | Population Apoptotic (%) [3]: 27.34% and 23.23% | Population Fragmented Nuclei (%) [3]: 4.44% and 4.69% | Population Hoechst High Intensity Objects (%) [3]: 0.52% and 0% | Population Membrane Permeable-Phenotype (%) [3]: 0.42% and 0% | Population Mitochondria Different-Phenotype (%) [3]: 35.71% and 17.39% | Population Mitotic Cells (%) [3]: 72.66% and 76.77% | Population Normal (%) [3]: 99.48% and 100% | Population Pyknosed Nuclei (%) [3]: 33.42% and 77.34% | Population Apoptotic (%) [4]: 78.62% and 78.15% | Population Fragmented Nuclei (%) [4]: 2.66% and 5.11% | Population Healthy Nuclei (%) [4]: 20.21% and 8.03% | Population Hoechst High Intensity Objects (%) [4]: 1.05% and 0.72% | Population Membrane Permeable-Phenotype (%) [4]: 0% | Population Mitochondria Different-Phenotype (%) [4]: 81.58% and 63.64% | Population Mitotic Cells (%) [4]: 21.38% and 21.85% | Population Normal (%) [4]: 98.95% and 99.28% | Population Pyknosed Nuclei (%) [4]: 77.13% and 86.86% | Population Tubulin-Different-Phenotype (%) [4]: 100% and 45.45% | Total Cell Count [4]: 190 and 138 | Population Apoptotic (%) [5]: 14.91% and 17.91% | Population Fragmented Nuclei (%) [5]: 2.27% and 5.07% | Population Healthy Nuclei (%) [5]: 82.51% and 46.38% | Population Hoechst High Intensity Objects (%) [5]: 0% | Population Membrane Permeable-Phenotype (%) [5]: 2.59% and 1.56% | Population Mitochondria Different-Phenotype (%) [5]: 37.38% and 28.12% | Population Mitotic Cells (%) [5]: 85.09% and 82.09% | Population Normal (%) [5]: 100% | Population Apoptotic (%) [6]: 71.68% and 69.07% | Population Fragmented Nuclei (%) [6]: 2.88% and 7.56% | Population Hoechst High Intensity Objects (%) [6]: 1.89% and 0% | Population Membrane Permeable-Phenotype (%) [6]: 3.37% and 0% | Population Mitochondria Different-Phenotype (%) [6]: 95.51% and 84.62% | Population Mitotic Cells (%) [6]: 28.32% and 30.93% | Population Normal (%) [6]: 98.11% and 100% | Population Pyknosed Nuclei (%) [6]: 54.33% and 81.51% | Population Tubulin-Different-Phenotype (%) [6]: 84.27% and 69.23% | Total Cell Count [6]: 212 and 119
